Bioassay records deposited in PubChem by several laboratories.
Rows were chosen to be rich in hits. Some 1.2% of all compounds tested hit in one or more screens of this group.
GAA850 FXN act: FXN promoter activators, primary screen, cell-based, luciferase luminescence, HEK293 lucGAA850 | activation, % at 6 µM | actives 0.56% (n = 360,000) | HEK293 lucGAA850 FXN promoter luciferase reporter, 24 h; percent of 10 µM SAHA response;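 active = activation above the average of all compounds screened plus 3 SD, cutoff fixed separately per campaign, cut at about 7.5% in these data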;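 note: 0% = DMSO wells and 100% = 10 µM SAHA wells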
Hep lipid drop: inhibitors of hepatocyte lipid droplet formation, primary screen, imaging, high-throughput imaging, BODIPY stain | AML12 mouse hepatocytes, oleate lipid droplets | inhibition, % at 6.5 µM | actives 0.4% (n = 240,000);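 active = lipid droplet intensity inhibited by at least 50%, with more than 500 cells counted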
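Assay system: AML12 hepatocytes (mouse) / Also added: 100 µM oleic acid challenge / Times: overnight treatment with compound plus oleate / Detection: high-content imaging of BODIPY-stained droplets and DAPI nuclei / Evaluation: % inhibition of lipid droplet signal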
p-CIP stab down: p/CIP-EGFP fusion destabilizers, primary screen, fluorescence, F442A cells; Q05BA5; 16 h; decrease of EGFP signal, % at 10 µM; actives 0.01% (n = 290,000); AID 1984, 2009;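 active = EGFP signal decrease of at least 30% at 10 µM or well 3 SD below plate mean, unless failing retest; inactive = the rest, including hits failing retest or dose response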
Target sequence (Q05BA5 1-1403): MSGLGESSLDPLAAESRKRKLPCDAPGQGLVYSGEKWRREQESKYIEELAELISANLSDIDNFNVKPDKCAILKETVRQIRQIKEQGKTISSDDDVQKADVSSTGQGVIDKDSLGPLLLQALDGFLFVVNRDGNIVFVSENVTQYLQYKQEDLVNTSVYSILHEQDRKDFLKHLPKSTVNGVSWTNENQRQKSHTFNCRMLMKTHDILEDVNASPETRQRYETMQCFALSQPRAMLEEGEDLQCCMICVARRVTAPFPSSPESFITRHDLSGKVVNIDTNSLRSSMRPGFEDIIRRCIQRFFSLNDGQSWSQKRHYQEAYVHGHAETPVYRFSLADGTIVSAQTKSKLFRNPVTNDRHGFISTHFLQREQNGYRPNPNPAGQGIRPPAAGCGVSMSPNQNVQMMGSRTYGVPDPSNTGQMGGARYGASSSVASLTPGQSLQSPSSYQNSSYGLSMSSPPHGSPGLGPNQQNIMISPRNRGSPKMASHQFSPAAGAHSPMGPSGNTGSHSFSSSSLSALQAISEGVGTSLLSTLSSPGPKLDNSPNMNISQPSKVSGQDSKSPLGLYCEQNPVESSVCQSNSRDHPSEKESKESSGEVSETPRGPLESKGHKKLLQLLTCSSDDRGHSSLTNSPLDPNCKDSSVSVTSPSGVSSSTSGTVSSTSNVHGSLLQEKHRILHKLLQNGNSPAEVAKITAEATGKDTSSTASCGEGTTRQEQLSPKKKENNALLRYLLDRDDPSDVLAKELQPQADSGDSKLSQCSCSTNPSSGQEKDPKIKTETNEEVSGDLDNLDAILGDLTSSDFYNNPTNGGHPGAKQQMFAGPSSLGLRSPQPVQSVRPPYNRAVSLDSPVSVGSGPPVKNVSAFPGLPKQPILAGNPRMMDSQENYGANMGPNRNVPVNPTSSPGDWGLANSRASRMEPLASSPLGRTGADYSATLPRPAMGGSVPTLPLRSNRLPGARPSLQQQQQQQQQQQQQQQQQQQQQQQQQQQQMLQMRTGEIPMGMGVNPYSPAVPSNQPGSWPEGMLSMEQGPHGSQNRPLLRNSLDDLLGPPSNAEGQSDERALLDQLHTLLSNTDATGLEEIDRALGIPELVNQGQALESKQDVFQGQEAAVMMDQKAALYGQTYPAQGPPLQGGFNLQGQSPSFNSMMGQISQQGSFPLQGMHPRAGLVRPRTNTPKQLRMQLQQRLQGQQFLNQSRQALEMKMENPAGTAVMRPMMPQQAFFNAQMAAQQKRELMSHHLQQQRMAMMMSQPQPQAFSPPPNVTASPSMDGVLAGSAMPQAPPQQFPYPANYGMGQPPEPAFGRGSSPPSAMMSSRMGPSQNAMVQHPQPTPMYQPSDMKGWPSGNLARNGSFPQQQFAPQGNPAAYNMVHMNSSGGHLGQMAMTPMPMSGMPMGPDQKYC
Rce1 inhib: yeast Rce1p protease inhibitors, primary screen, biochemical, fluorescence, cell-free homogeneous; CAAX prenyl protease 2 (Saccharomyces cerevisiae (strain ATCC 204508 / S288c)), Q03530; yeast membranes, quenched prenylated peptide cleavage fluorescence; calls only; actives 0.27% (n = 290,000);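 active = fall in fluorescence gain of 50% or more versus controls, with final raw signal at or below 3038400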;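 note: plate controls were neutral control wells for no effect and wells lacking membranes for full effect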
proCasp7 act: procaspase-7 activators, primary screen, counter-screen for procaspase-3 activator project, biochemical, absorbance, HTS, human | actives 0.093% (n = 330,000) | activation, % at 8.5 µM | recombinant procaspase-7, Ac-DEVD-pNA absorbance 405 nm; D23A/D198A/D206A triple mutant, cannot self-cleave; scale: DMSO 0, 5 µM enzyme 100;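 active = percent activation above the screen-wide mean plus 3 SD, cut at about 25% in these data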
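Assay system: Uncleavable procaspase-7 mutant enzyme / Input: 2 µM procaspase-7 mutant as dispensed / Dosing: single nominal 8.5 µM compound dose, 0.8% DMSO final / Timing: 1 h enzyme–compound preincubation and 2 h substrate reaction, both 25 °C / Detection: p-Nitroaniline absorbance at 405 nm, read at 0 and 120 min / Replication: singlicate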
proCasp3 act: activators of human procaspase-3 D3A mutant, primary screen, biochemical, absorbance, PC-3 D3A mutant, single concentration; activation, % at 8.5 µM; Caspase-3 (Homo sapiens), P42574; recombinant procaspase-3 D3A, Ac-DEVD-pNA absorbance 405 nm; actives 0.11% (n = 330,000); AID 463141, 2010;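 active = activation above the mean of all tested compounds plus 3 SD, cut at about 21% in these data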;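 note: 0% = DMSO alone and 100% = DMSO wells spiked with extra 5 µM PC-3 D3A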
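assay system = Procaspase-3 D3A mutant | signal = absorbance at 405 nm, 0 and 120 min | times = 1 h preincubation plus 2 h reaction at 25 °C | repeats = single replicate | read-out = % activation between DMSO and enzyme-spiked controls | medium = Zinc-free HEPES saline buffer with Triton X-100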
GAA30 FXN cntr: GAA30 FXN promoter activators, confirmation, counter-screen for GAA850 frataxin promoter activator project, cell-based, luminescence, HEK293, lucGAA30, triplicate. shares compounds with GAA850 FXN act. HEK293 lucGAA30 FXN promoter luciferase, 24 h; DMSO = 0%, 5 µM ipriflavone = 100%. activation, % at 6 µM. actives 66% (n = 1,900);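 active = mean activation above the mean of solvent-only control wells plus 3 SD, cut at about 22% in these data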;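 note: counterscreen of GAA850 promoter hits where activity marks nonselective or luminescence artifacts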
GAA850 confirm: FXN GAA850 promoter activators in reporter cells, confirmation, cell-based, luminescence, HEK293 lucGAA850, triplicate. actives 86% (n = 1,900). AID 588351, 2011. shares compounds with GAA850 FXN act. activation, % at 6 µM. HEK293 lucGAA850 FXN promoter luciferase reporter, 24 h; 100% = activation by SAHA;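 active = mean activation above a set limit taken from the primary screen, cut at about 8% in these data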;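 note: 0% = DMSO wells and 100% = 10 µM SAHA wells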
An asterisk follows results filed as active; i = inactive; ? = inconclusive; . = no result shown.

SMILES | GAA850 FXN act | Hep lipid drop | p-CIP stab down | Rce1 inhib | proCasp7 act | proCasp3 act | GAA30 FXN cntr | GAA850 confirm
Cc1ccc2nc(N/N=C/c3ccco3)cc(C)c2c1 | 8.2* | 16 | -14 | i | -19 | -10 | 104* | 44*
O=S(=O)(O)c1ccc(N2N=C(c3ccccc3)CC2c2ccccc2)cc1 (centres undefined) | 0 | -5 | 0 | ? | 7 | 12 | . | .
CN(C)S(=O)(=O)n1cc(/C=C(\NC(=O)c2ccccc2Cl)C(=O)N2CCCC2)c2ccccc21 | 8.8* | -13 | -3 | i | 11 | 10 | 15 | 11*
COc1ccc2nc(N3CCN(C(=O)C4COc5ccccc5O4)CC3)sc2c1 (centres undefined) | 9.0* | . | . | i | 1 | -5 | 104* | 32*
O=C(CC1CCCCC1)NCc1ccccc1Cl | 3 | -10 | -1 | i | 8 | 0 | . | .
CCCCn1c(N)c(N(CC(C)C)C(=O)C2CCN(S(=O)(=O)c3ccc(C)cc3C)CC2)c(=O)[nH]c1=O | -2 | . | . | i | 3 | -4 | . | .
N#C/C(=C\C=C\c1ccccc1[N+](=O)[O-])C(=O)NC1CCCCC1 | 14* | -28 | 5 | i | -5 | -9 | -34 | 18*
CCOC(=O)c1cnc(SCc2ccc(C(C)(C)C)cc2)nc1N | -1 | -1 | 5 | i | 1 | 3 | . | .
COc1cc2c(c(Br)c1N)-c1cc(Br)c(N)cc1C2=O | 11* | . | . | . | . | . | 91* | 46*
COc1ccc(NC(=O)N(C)C[C@H]2Oc3ccc(NC(=O)NC4CCCCC4)cc3C(=O)N([C@H](C)CO)C[C@@H]2C)cc1 | 1 | . | . | . | 1 | 1 | . | .
Cc1ccc(OC(=O)N(C)C[C@@H]2OCc3cn(nn3)CCCC(=O)N([C@H](C)CO)C[C@H]2C)cc1 | 0 | . | . | . | . | . | . | .
O=C(N/N=C/c1ccccn1)c1ccc(NC(=O)c2cccc([N+](=O)[O-])c2)cc1 | -2 | -21 | 12 | i | -1 | 3 | . | .
CCC(C)(C)NC(=O)C(c1ccc(OC)cc1)N(C(=O)CCC(=O)Nc1cc(C)on1)C1CC1 (centres undefined) | 1 | 8 | 6 | i | -1 | 0 | . | .
CC[C@@]12C(=O)N(c3ccc(C)cc3)C(=O)N1[C@H](c1cccc(C)c1)[C@@H]1C(=O)N(Cc3ccccc3)C(=O)[C@@H]12 | 8.4* | . | . | i | -3 | -3 | 23* | 12*
CC(C)C(=O)N1CCC1(C)C(=O)NCc1ccc(C(C)(C)C)cc1 (centres undefined) | -1 | . | . | . | . | . | . | .
CCOC(=O)C1CCN(S(=O)(=O)c2cccc(-c3csc(C)n3)c2)CC1 | 8.4* | -4 | -2 | i | -4 | 2 | 6 | 3
Cn1c(-c2cccc(Br)c2)cnc1NCc1ccccc1O | 1 | . | 3 | i | . | . | . | .
COC(=O)C(NC(=O)c1ccccc1C)(Nc1ncc(S(=O)(=O)c2ccc([N+](=O)[O-])cc2)s1)C(F)(F)F (centres undefined) | 0 | 0 | -11 | i | 7 | 4 | . | .
C=CCN1CCN(C(=O)c2cc3c(s2)CCC(CC)C3)CC1 (centres undefined) | 3 | 9 | 4 | i | 4 | 2 | . | .
O=S(=O)(Nc1ccc(S(=O)(=O)N2CCCC2)cc1)c1ccc(F)cc1F | 2 | . | . | . | 4 | 3 | . | .
CC[C@@]12C(=O)N(c3cccc(Br)c3)C(=O)N1[C@H](c1ccc(OC)cc1)[C@@H]1C(=O)N(C(C)(C)C)C(=O)[C@@H]12 | 11* | . | . | i | -1 | 4 | 39* | 9.2*
CC[C@@]12C(=O)N(c3cccc(Br)c3)C(=O)N1[C@H](c1ccc(Br)cc1)[C@@H]1C(=O)N(C(C)(C)C)C(=O)[C@@H]12 | 11* | . | . | i | -7 | 0 | 45* | 17*
CCOC(=O)c1sc(NC(=O)Cn2nnc3sc4c(c3c2=O)CCC(C(C)(C)C)C4)nc1C (centres undefined) | 0 | -3 | 0 | i | 5 | 7 | . | .
CCOc1ccc(Nc2n[nH]c(=S)s2)cc1 | 9.8* | -12 | -6 | i | -20 | -12 | 116* | 32*
CC(C)c1ccc(OCC(=O)Nc2ccc(S(=O)(=O)Nc3ccccn3)cc2)cc1 | -1 | 3 | -6 | i | 3 | 4 | . | .
SMILES | GAA850 FXN act | Hep lipid drop | p-CIP stab down | Rce1 inhib | proCasp7 act | proCasp3 act | GAA30 FXN cntr | GAA850 confirm
O=C(NCC1CCCO1)c1cc([N+](=O)[O-])ccc1N1CCC(Cc2ccccc2)CC1 (centres undefined) | -4 | . | . | . | 13 | 11 | . | .
CCCCS/C(N)=N/N=C/c1ccccc1O | 7.7* | 28 | 4 | i | -11 | 5 | 110* | 28*
CCc1ccc2[nH]c(=O)c(C(c3nnnn3Cc3ccc(OC)cc3)N3CCOCC3)cc2c1 (centres undefined) | 3 | . | -2 | i | -1 | 3 | . | .
CCC(O)(CC)C(=O)NN(C(=O)Nc1csc2c1CCCC2)c1ccccc1 | 9.4* | 9 | 1 | i | 4 | 2 | 7 | 3
O=C(Nc1ccccc1O)c1ccc(NS(=O)(=O)c2cccc3cccnc23)cc1 | 20* | -6 | -4 | i | -4 | 6 | 56* | 73*
O=C(COc1ccc2c(-c3ccccc3)cc(=O)oc2c1)N1C[C@H]2C[C@@H](C1)c1cccc(=O)n1C2 | -1 | . | . | . | . | . | . | .
COc1ccc(C(CC(=O)c2ccc3c(c2)OCO3)C(=O)O)cc1OC (centres undefined) | 2 | . | . | . | . | . | . | .
CN1CCSc2ccc(C(=O)Nc3ccc(Cl)cc3)cc21 | 7.8* | -1 | 8 | i | -9 | -1 | 120* | 45*
COc1ccc(Nc2nc(N)nc(CSC(=S)N3CCOCC3)n2)cc1 | 7.6* | 4 | -9 | i | 0 | 0 | 83* | 32*
COc1cc(OC)cc(-c2cc3cc(F)ccc3cn2)c1 | 8.0* | . | . | . | -3 | -7 | 95* | 36*
